According to ChEMBL document CHEMBL3632544, “Acyl dihydropyrazolo[1,5-a]pyrimidinones as metabotropic glutamate receptor 5 positive allosteric modulators” (Bioorg Med Chem Lett, 2015):
Values after ≈ are worked out from the molar mass of the structure shown.

Assays:
[1] = target: Metabotropic glutamate receptor 6 (Homo sapiens, UniProt O15303); experiment: Positive allosteric modulation of mGlu6 receptor (unknown origin) relative to control
Rattus norvegicus [2] = experiment: Oral bioavailability in Sprague-Dawley rat at 10 mg/kg; format: ADME, organism-based; conditions: in vivo
Method in brief: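 Male Sprague-Dawley rats were dosed orally at 10 mg/kg in 20% β-CD (1 mg/mL) and sampled over 8 h. Cmax, Tmax and AUC0-8h were determined, and absolute %F was calculated against a discrete IV study.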

[3] = AUC in dog plasma at 1 mg/kg, iv and 5 mg/kg, po; format: ADME, organism-based, Canis lupus familiaris
Rattus norvegicus [4] = experiment: Toxicity in Sprague-Dawley rat assessed as decreased motor coordination at 56.6 mg/kg, po; format: organism-based; conditions: in vivo
Method in brief: (§1)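 Rats dosed orally at 56.6 mg/kg and observed over 6.0 h. Behavior scored on a modified Racine scale, including motor activity and coordination. Brain concentration measured.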

[5] = target: Metabotropic glutamate receptor 8 (Homo sapiens, UniProt O00222); experiment: Positive allosteric modulation of mGlu8 receptor (unknown origin) relative to control
Metabotropic glutamate receptor 8, sequence (O00222 whole entry): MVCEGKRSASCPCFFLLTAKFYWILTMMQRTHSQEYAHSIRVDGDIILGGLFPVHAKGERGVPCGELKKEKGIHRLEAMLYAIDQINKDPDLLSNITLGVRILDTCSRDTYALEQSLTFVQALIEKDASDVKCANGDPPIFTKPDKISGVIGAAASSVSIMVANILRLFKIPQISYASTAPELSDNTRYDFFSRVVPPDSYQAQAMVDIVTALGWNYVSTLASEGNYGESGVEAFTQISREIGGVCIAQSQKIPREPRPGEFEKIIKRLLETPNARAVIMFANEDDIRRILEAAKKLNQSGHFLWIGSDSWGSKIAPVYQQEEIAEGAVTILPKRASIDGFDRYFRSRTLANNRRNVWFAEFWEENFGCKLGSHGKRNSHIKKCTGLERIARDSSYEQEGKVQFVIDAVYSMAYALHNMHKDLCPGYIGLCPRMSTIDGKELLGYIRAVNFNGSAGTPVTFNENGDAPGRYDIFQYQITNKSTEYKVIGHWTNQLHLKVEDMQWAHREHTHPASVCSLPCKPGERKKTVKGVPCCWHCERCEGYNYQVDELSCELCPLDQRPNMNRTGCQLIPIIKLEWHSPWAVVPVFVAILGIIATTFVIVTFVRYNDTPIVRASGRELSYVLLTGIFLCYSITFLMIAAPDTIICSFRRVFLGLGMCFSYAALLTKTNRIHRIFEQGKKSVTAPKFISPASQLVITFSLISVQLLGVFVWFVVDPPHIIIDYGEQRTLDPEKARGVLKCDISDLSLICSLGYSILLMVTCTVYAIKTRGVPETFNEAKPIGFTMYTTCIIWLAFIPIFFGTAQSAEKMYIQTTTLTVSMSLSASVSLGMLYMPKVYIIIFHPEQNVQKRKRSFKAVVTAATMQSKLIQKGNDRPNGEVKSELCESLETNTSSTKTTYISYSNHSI

[6] = target: Metabotropic glutamate receptor 5 (Rattus norvegicus) (UniProt P31424); experiment: Positive allosteric modulation of mGlu5 in rat astrocytes relative to glutamate; format: cell-based
Metabotropic glutamate receptor 5 (Rattus norvegicus), sequence (P31424 21-1203 limits assumed): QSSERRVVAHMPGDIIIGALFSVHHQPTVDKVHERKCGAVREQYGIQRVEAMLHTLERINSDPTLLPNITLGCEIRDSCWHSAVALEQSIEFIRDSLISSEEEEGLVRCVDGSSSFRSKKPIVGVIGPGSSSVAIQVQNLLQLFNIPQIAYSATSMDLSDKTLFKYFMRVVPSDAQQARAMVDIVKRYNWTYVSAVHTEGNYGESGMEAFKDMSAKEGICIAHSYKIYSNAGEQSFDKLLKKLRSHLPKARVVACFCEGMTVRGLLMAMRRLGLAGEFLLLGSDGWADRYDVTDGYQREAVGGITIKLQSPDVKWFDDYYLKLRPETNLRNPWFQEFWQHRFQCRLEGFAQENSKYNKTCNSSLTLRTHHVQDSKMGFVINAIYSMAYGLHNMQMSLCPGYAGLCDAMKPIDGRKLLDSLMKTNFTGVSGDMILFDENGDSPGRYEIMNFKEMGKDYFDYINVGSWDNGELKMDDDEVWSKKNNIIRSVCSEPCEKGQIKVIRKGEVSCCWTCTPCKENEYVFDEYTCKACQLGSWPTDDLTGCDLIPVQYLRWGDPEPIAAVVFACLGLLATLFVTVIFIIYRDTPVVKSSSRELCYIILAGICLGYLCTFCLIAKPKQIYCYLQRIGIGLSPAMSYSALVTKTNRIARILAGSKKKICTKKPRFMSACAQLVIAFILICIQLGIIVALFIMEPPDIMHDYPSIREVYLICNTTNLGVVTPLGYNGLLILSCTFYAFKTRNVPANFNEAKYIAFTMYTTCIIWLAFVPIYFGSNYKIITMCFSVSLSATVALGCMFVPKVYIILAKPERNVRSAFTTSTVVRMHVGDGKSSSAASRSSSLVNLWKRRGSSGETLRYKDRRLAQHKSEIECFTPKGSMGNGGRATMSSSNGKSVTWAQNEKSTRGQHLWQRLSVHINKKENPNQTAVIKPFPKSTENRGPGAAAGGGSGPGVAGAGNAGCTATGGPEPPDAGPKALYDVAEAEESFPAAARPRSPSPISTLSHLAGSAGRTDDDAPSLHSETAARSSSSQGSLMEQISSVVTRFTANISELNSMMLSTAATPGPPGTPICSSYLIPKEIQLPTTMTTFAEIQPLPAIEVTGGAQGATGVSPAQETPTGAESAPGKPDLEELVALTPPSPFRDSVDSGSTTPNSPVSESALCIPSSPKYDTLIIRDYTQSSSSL

[7] = Solubility in simulated gastric fluid; format: ADME; conditions: simulated gi fluid
Method in brief: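 Solubility measured in simulated gastric fluid at 37 °C over 1 h; compound stability was assessed in parallel.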

Cytochrome P450 2D6 = Cytochrome P450 2D6 (Homo sapiens, UniProt P10635); experiment: Inhibition of CYP2D6 (unknown origin); format: ADME
Cytochrome P450 2D6, sequence (P10635 whole entry): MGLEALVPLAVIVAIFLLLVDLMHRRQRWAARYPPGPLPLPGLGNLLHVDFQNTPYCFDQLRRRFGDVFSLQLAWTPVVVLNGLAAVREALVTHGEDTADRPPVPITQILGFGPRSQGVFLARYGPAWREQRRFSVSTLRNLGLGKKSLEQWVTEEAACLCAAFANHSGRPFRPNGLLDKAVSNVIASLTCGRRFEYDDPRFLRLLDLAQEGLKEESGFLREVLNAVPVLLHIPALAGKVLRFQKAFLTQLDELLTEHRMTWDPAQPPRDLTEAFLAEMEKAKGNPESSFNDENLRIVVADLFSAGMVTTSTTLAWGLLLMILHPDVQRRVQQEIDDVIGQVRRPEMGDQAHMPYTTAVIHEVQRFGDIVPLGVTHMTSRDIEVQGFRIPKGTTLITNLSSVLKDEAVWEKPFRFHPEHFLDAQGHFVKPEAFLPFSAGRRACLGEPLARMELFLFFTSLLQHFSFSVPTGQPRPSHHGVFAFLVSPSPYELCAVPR

[8] = Cmax in dog at 1 mg/kg, iv and 5 mg/kg, po; format: ADME, organism-based, Canis lupus familiaris; conditions: in vivo
Brain [9] = experiment: Fraction unbound in rat brain; format: ADME, tissue-based
Method in brief: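 Rat brain unbound fraction obtained from a brain homogenate binding assay.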

[10] = Oral bioavailability in dog at 5 mg/kg; format: ADME, organism-based, Canis lupus familiaris; conditions: in vivo
[11] = Volume of distribution at steady state in dog at 1 mg/kg, iv and 5 mg/kg, po; format: ADME, organism-based, Canis lupus familiaris; conditions: in vivo, read-out: Vdss
Rattus norvegicus [12] = experiment: Inhibition of amphetamine-induced hyperlocomotion in oral-dosed Sprague-Dawley rat assessed as reversal of amphtamine-induced effect drug administered 20 mins prior to 1 mg/kg amphetamine challenge; format: functional; conditions: read-out: MED
Method in brief: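 Male Sprague-Dawley rats received a single oral screening dose of 10 mg/kg; full dose-response studies were also run (n = 8/group). Readout is % reversal of amphetamine-induced locomotion relative to vehicle control. Terminal brain and plasma levels were sampled at T90.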

Plasma [13] = experiment: Fraction unbound in human plasma; format: ADME, cell-free
Method in brief: (§2)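 Plasma protein binding measured in human and rat plasma; readout is fraction unbound.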

Rattus norvegicus [14] = experiment: Toxicity in Sprague-Dawley rat assessed as decreased motor activity at 56.6 mg/kg, po; format: organism-based; conditions: in vivo; method in brief: as §1
[15] = target: T1, Metabotropic glutamate receptor 5 (Homo sapiens, UniProt P41594); experiment: Positive allosteric modulation of human mGlu5 expressed in HEK293 cells assessed as calcium mobilization relative to glutamate; format: functional, cell-based
Method in brief: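 Calcium mobilization in HEK293 cells expressing human mGlu5, reported as EC50 and % Glu Max. Mean±SEM of three or more independent determinations, each run in triplicate.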

Rattus norvegicus [16] = experiment: Cmax in Sprague-Dawley rat at 2.5 mg/kg, iv and 10 mg/kg, po; format: ADME, organism-based; conditions: in vivo
Method in brief: (§3)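 Discrete PK in male Sprague-Dawley rats. Oral arm: 10 mg/kg PO in 20% β-CD at 1 mg/mL. Plasma sampled to 8 h, giving Cmax, Tmax and AUC0-8h. Absolute oral bioavailability derived against the IV arm.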

[17] = target: T1, Metabotropic glutamate receptor 5; experiment: Positive allosteric modulation of human mGlu5 expressed in HEK293 cells assessed as calcium mobilization; format: functional, cell-based; conditions: read-out: EC50
Method in brief: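 Calcium mobilization read-out in HEK293 cells stably expressing human mGlu5; PAM EC50 and efficacy as % of maximal glutamate response. Mean±SEM of three or more independent determinations, each in triplicate.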

[18] = target: Metabotropic glutamate receptor 5 (Rattus norvegicus, UniProt P31424); experiment: Positive allosteric modulation of rat mGlu5 assessed as calcium mobilization by cell-based assay; format: functional
Metabotropic glutamate receptor 5 (Rattus norvegicus, UniProt P31424), sequence (P31424 whole entry): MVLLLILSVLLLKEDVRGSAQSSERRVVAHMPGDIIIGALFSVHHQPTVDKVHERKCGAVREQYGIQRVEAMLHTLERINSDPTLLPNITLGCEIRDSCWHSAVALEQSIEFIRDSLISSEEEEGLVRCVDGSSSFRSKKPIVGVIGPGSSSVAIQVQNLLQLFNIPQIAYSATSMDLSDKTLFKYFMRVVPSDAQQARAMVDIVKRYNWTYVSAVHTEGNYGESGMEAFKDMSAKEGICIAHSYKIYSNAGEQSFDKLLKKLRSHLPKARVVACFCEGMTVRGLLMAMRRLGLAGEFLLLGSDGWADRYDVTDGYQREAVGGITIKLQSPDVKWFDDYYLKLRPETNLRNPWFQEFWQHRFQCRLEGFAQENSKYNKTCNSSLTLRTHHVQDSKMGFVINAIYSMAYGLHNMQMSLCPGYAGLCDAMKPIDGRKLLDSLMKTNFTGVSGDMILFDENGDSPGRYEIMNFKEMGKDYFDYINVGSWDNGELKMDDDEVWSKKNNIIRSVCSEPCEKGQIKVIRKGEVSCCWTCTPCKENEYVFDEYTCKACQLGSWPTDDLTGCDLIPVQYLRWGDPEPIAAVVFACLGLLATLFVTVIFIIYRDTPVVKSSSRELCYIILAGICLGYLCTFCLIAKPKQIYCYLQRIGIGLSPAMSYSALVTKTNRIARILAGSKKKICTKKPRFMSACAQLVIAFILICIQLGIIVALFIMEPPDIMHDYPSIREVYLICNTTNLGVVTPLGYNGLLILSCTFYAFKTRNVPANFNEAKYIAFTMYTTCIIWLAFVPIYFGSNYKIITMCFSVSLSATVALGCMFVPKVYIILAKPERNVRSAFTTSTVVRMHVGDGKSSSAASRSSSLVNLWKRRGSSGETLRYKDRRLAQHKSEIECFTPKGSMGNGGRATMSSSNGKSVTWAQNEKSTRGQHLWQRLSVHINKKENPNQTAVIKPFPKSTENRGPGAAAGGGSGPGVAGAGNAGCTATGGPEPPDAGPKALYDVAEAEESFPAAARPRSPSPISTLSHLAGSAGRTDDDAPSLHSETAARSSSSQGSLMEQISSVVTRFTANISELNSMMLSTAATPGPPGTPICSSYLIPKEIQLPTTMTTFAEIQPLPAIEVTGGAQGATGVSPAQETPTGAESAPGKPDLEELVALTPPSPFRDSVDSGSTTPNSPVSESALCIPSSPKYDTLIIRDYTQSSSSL

Cytochrome P450 1A2 = target: T2, Cytochrome P450 1A2 (Homo sapiens, UniProt P05177); experiment: Inhibition of CYP1A2 (unknown origin); format: ADME
T2 sequence (P05177 whole entry): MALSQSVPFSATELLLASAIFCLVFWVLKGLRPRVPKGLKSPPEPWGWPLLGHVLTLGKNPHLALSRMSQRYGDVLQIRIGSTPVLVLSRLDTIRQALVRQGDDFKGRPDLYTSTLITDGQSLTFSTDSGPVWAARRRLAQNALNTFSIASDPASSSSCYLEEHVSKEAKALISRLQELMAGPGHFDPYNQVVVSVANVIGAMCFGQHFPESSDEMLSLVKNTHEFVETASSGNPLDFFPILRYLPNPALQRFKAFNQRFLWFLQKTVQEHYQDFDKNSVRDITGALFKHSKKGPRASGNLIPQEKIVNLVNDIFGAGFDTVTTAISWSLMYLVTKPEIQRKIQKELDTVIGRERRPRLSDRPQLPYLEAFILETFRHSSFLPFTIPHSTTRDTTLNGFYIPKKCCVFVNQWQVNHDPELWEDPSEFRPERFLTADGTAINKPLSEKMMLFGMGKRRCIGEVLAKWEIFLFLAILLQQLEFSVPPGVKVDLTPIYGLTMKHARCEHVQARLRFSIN

[19] = AUC (0 to 8 hrs) in Sprague-Dawley rat plasma at 2.5 mg/kg, iv and 10 mg/kg, po; format: ADME, organism-based; method in brief: as §3
[20] = target: Metabotropic glutamate receptor 5 (Rattus norvegicus) (UniProt P31424); experiment: Positive allosteric modulation of rat mGlu5 assessed as calcium mobilization by cell-based assay relative to glutamate; format: functional
[21] = target: Metabotropic glutamate receptor 4 (Homo sapiens, UniProt Q14833); experiment: Positive allosteric modulation of mGlu4 receptor (unknown origin) relative to control
[22] = Elimination half life in Sprague-Dawley rat at 2.5 mg/kg, iv and 10 mg/kg, po; format: ADME, organism-based; conditions: in vivo, read-out: beta t1/2 (converted); method in brief: as §3
[23] = Stability in beta cyclodextrin at pH 6 upto 5 days; format: physicochemical; conditions: buffer, pH 6, 120 h
Method in brief: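 Stability of the compound formulated at 4 mg/mL in 20% β-cyclodextrin vehicle, pH 6, monitored for up to five days; percent decomposition of the amide determined.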

[24] = Volume of distribution at steady state in Sprague-Dawley rat at 2.5 mg/kg, iv and 10 mg/kg, po; format: ADME, organism-based; conditions: in vivo, read-out: Vdss
[25] = Elimination half life in dog at 1 mg/kg, iv and 5 mg/kg, po; format: ADME, organism-based, Canis lupus familiaris; conditions: in vivo
Plasma [26] = experiment: Fraction unbound in rat plasma; format: ADME, cell-free; method in brief: as §2
[27] = target: Metabotropic glutamate receptor 3 (Homo sapiens, UniProt Q14832); experiment: Positive allosteric modulation of mGlu3 receptor (unknown origin) relative to control
[28] = target: Metabotropic glutamate receptor 2 (Homo sapiens, UniProt Q14416); experiment: Positive allosteric modulation of mGlu2 receptor (unknown origin) relative to control
Brain [29] = experiment: Drug concentration in Sprague-Dawley rat brain at 56.6 mg/kg, po; format: ADME, organism-based; conditions: in vivo, read-out: Drug uptake
Cytochrome P450 3A4 = Cytochrome P450 3A4 (Homo sapiens, UniProt P08684); experiment: Inhibition of CYP3A4 (unknown origin); format: ADME
Rattus norvegicus [30] = experiment: Toxicity in Sprague-Dawley rat assessed as alteration in behavior across 30 distinct autonomic and somatomotor endpoints at 30 mg/kg, po; format: organism-based; conditions: in vivo
Method in brief: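 Modified Irwin screen in rats given a single 30 mg/kg oral dose; 30 autonomic and somatomotor endpoints scored for behavioral change; brain concentration sampled 1.0 h post-dose.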

[31] = Plasma clearance in Sprague-Dawley rat at 2.5 mg/kg, iv and 10 mg/kg, po; format: ADME, organism-based
[32] = Stability in simulated gastric fluid for 1 hr; format: physicochemical; conditions: simulated gi fluid
Method in brief: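 Incubation in simulated gastric fluid at 37 °C for 1 h; decomposition of the external amide assessed.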

[33] = Drug concentration in Sprague-Dawley rat brain at 30 mg/kg, po after 1 hr; format: ADME, organism-based; conditions: read-out: Drug uptake
Method in brief: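 Rat modified Irwin study: single 30 mg/kg PO dose, with behaviour scored across 30 autonomic and somatomotor endpoints. Brain concentration measured 1.0 h post-dose. Unbound brain level estimated.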

[34] = Plasma clearance in dog at 1 mg/kg, iv and 5 mg/kg, po; format: ADME, organism-based, Canis lupus familiaris
Cytochrome P450 2C9 = Cytochrome P450 2C9 (Homo sapiens, UniProt P11712); experiment: Inhibition of CYP2C9 (unknown origin); format: ADME
[35] = Plasma clearance in Sprague-Dawley rat at 0.2 mg/kg, iv; format: ADME, organism-based
[36] = target: Metabotropic glutamate receptor 7 (Homo sapiens, UniProt Q14831); experiment: Positive allosteric modulation of mGlu7 receptor (unknown origin) relative to control
Metabotropic glutamate receptor 7, sequence (Q14831 whole entry): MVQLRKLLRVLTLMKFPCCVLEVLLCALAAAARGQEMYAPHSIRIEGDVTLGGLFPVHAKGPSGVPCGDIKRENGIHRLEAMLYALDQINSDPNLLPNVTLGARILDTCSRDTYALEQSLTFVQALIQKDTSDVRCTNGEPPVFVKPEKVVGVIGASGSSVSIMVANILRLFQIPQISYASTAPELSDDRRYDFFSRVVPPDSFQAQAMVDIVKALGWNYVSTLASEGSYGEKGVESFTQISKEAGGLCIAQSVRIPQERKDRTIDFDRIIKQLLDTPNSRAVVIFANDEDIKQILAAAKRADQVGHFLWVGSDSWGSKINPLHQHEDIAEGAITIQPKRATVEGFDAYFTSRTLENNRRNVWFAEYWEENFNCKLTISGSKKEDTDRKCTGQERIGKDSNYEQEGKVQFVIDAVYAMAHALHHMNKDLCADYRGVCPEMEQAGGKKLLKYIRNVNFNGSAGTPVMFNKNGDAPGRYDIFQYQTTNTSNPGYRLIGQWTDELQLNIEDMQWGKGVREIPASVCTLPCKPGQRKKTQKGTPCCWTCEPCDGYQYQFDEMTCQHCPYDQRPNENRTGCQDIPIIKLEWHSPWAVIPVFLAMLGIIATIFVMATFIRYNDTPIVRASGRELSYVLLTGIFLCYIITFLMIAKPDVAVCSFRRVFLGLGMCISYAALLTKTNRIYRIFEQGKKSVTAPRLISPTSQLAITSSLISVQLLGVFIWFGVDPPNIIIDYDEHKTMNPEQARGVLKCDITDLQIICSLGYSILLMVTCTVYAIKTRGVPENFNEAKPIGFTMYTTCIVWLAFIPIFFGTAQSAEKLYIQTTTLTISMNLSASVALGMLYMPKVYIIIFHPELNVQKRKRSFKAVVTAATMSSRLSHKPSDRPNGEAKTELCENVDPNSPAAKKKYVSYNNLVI

[37] = target: Metabotropic glutamate receptor 1 (Homo sapiens, UniProt Q13255); experiment: Positive allosteric modulation of mGlu1 receptor (unknown origin) relative to control
Plasma [38] = experiment: Stability in rat plasma after 4 hrs; format: ADME, cell-free
Method in brief: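 Compound incubated in rat plasma at 37 °C for 4 h; stability assessed.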

## CC(=O)N1CCCn2nc(COc3ccccc3)cc21
[1]
  EC50: > 10 µM
Rattus norvegicus [2]
  F: 29%
[3]
  AUC: 0.1 µM·h
Rattus norvegicus [4]
  Activity: Toxic
[5]
  EC50: > 10 µM
[6]
  %max: 57%
[7]
  solubility: 315 µg/mL (≈ 1160 µM)
Cytochrome P450 2D6
  IC50: > 30 µM
[8]
  Cmax: < 0.1 µM
Brain [9]
  Fu: 0.51
[10]
  bioavailability: < 5%
[11]
  Vd: 1.1 L/kg
Rattus norvegicus [12]
  minimal effective dose: 3 mg/kg
Plasma [13]
  Fu: 0.26
Rattus norvegicus [14]
  Activity: Toxic
[15]
  %max: 65%
Rattus norvegicus [16]
  Cmax: 2.5 µM
[17]
  EC50: 0.36 µM
[18]
  EC50: 0.06 µM
Cytochrome P450 1A2
  IC50: > 30 µM
[19]
  AUC(0-t): 3.3 µM·h
[20]
  %max: 65%
[21]
  EC50: > 10 µM
[22]
  half-life: 6.5 h
[23]
  Stability: Stable
[24]
  Vd: 3.9 L/kg
[25]
  half-life: < 0.5 h
Plasma [26]
  Fu: 0.37
[27]
  EC50: > 10 µM
[28]
  EC50: > 10 µM
Brain [29]
  concentration: 113 µM
Cytochrome P450 3A4
  IC50: > 30 µM
Rattus norvegicus [30]
  Activity: Non-toxic
[31]
  clearance: 54 mL/min/kg
[32]
  Stability: Stable
[33]
  concentration at 1 h: 71 µM
[34]
  clearance: 37 mL/min/kg
Cytochrome P450 2C9
  IC50: > 30 µM
[35]
  clearance: 118 mL/min/kg
[36]
  EC50: > 10 µM
[37]
  EC50: > 10 µM
Plasma [38]
  Stability: Stable
